The record followed here is ChEMBL document CHEMBL1154756, “Synthesis of new chalcone derivatives containing acridinyl moiety with potential antimalarial activity” (Eur J Med Chem, 2010).

The subject of test [1] is Plasmodium falciparum. The test is described as follows: Antimalarial activity against chloroquine-sensitive Plasmodium falciparum NF54 assessed as inhibition of schizont maturation at 100 ug/ml after 36-40 hrs relative to control. The class given is functional. Further details: scale not given: the % may be the effect or the level left. The method in brief: (§1)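 NF-54 cultures were kept in RPMI 1640 with 25 mM HEPES, 1% bicarbonate and 0.5% ALBUMAX-II. Wells held 3% haematocrit in medium with 10% FBS, and compound was added from a 5 mg/mL DMSO stock diluted in medium. Duplicates were incubated at 37 °C in CO2 for 36–40 h. Rings, trophozoites and schizonts were counted per 100 parasites on Giemsa smears, giving % maturation inhibition versus untreated control.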

The test system of test [2] is Plasmodium falciparum. The test is described as follows: Antimalarial activity against chloroquine-sensitive Plasmodium falciparum NF54 assessed as inhibition of schizont maturation at 50 ug/ml after 36-40 hrs relative to control. The class given is functional. Further details: scale not given: the % may be the effect or the level left. The method in brief:
as §1

For test [3], the system named is Plasmodium falciparum. The test is described as follows: Antimalarial activity against chloroquine-sensitive Plasmodium falciparum NF54 assessed as inhibition of schizont maturation at 10 ug/ml after 36-40 hrs relative to control. The class given is functional. Further details: scale not given: the % may be the effect or the level left. The method in brief: as §1

The subject of test [4] is Plasmodium falciparum. The test is described as follows: Antimalarial activity against chloroquine-sensitive Plasmodium falciparum NF54 assessed as inhibition of schizont maturation at 2 ug/ml after 36-40 hrs relative to control. The class given is functional. Also on record: scale not given: the % may be the effect or the level left. The method in brief:
as §1

For test [5], the system named is Plasmodium falciparum. The test is described as follows: Antimalarial activity against chloroquine-sensitive Plasmodium falciparum NF54 assessed as inhibition of schizont maturation. The class given is functional. Also on record: scale not given: the % may be the effect or the level left. The gist of the method:
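P. falciparum NF-54 was grown in RPMI 1640 with 25 mM HEPES, 1% sodium bicarbonate and 0.5% ALBUMAX-II. The assay used 3% haematocrit in medium with 10% FBS, with a DMSO stock (5 mg/mL) diluted in medium to five-fold dilutions. Duplicate wells were incubated at 37 °C in CO2 for 36–40 h, then Giemsa smears were read. MIC was the concentration fully blocking maturation to schizonts.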

Test [6] deals with Plasmodium falciparum. Briefly: Antimalarial activity against chloroquine-resistant Plasmodium falciparum W2. The class given is functional, organism-based.
Test [7] relates to Plasmodium falciparum. The test is described as follows: Antimalarial activity against chloroquine-sensitive Plasmodium falciparum NF54 assessed as inhibition of schizont maturation at 0.4 ug/ml after 36-40 hrs relative to control. Further details: scale not given: the % may be the effect or the level left. The class given is functional. The gist of the method: as §1
Test [8] deals with Plasmodium falciparum. The test is described as follows: Antimalarial activity against chloroquine-sensitive Plasmodium falciparum NF54 assessed as inhibition of schizont maturation at 0.08 ug/ml after 36-40 hrs relative to control. The class given is functional. Also on record: scale not given: the % may be the effect or the level left. The method in brief: as §1
The test system of test [9] is Plasmodium yoelii. The test is described as follows: Antimalarial activity against chloroquine-resistant Plasmodium yoelii N67 infected in Swiss mice (Mus musculus) assessed as suppression of parasitaemia at 50 mg/kg, intraperitoneal once daily for 4 consecutive days measured after 4 days. The class given is functional.
Test [10] has as its system Plasmodium yoelii. Briefly: Antimalarial activity against chloroquine-resistant Plasmodium yoelii N67 infected in Swiss mice (Mus musculus) assessed as suppression of parasitaemia at 50 mg/kg, intraperitoneal once daily for 4 consecutive days measured after 6 days. The class given is functional, organism-based. Further details: dose 50 mg/kg.
For test [11], the system named is Plasmodium yoelii. The test is described as follows: Antimalarial activity against chloroquine-resistant Plasmodium yoelii N67 infected in Swiss mice (Mus musculus) assessed as mean survival time at 50 mg/kg, intraperitoneal once daily for 4 consecutive days. The class given is functional.
In test [12] the test system is Plasmodium falciparum. Briefly: Antimalarial activity against chloroquine-sensitive Plasmodium falciparum NF54 assessed as inhibition of schizont maturation at 0.50 ug/ml after 36-40 hrs relative to control. The class given is functional. Also on record: scale not given: the % may be the effect or the level left.
The subject of test [13] is Plasmodium falciparum. Briefly: Antimalarial activity against chloroquine-sensitive Plasmodium falciparum NF54 assessed as inhibition of schizont maturation at 0.25 ug/ml after 36-40 hrs relative to control. The class given is functional. Further details: scale not given: the % may be the effect or the level left.
Test [14] has as its system Plasmodium falciparum. The test is described as follows: Antimalarial activity against chloroquine-sensitive Plasmodium falciparum NF54 assessed as inhibition of schizont maturation at 0.125 ug/ml after 36-40 hrs relative to control. Further details: scale not given: the % may be the effect or the level left. The class given is functional.
In test [15] the test system is Plasmodium falciparum. The test is described as follows: Antimalarial activity against chloroquine-sensitive Plasmodium falciparum NF54 assessed as inhibition of schizont maturation at 0.0625 ug/ml after 36-40 hrs relative to control. Further details: scale not given: the % may be the effect or the level left. The class given is functional.

Activity calls are given as the source filed them. The rule behind the calls is not given here.

With `O=C(/C=C/c1cccc([N+](=O)[O-])c1)c1ccc(Nc2c3ccccc3nc3ccccc23)cc1`, the Activity in test [1] was 100%; in test [2] it was 100%; in test [3] it was 100%; in [4], 0%.
In the case of `O=C(/C=C/c1ccccc1)c1ccc(Nc2c3ccccc3nc3ccccc23)cc1`, the Activity stood at 100% in [1], 100% in [2], 100% in test [3] and 42.8% in test [4].
As to `COc1cc(/C=C/C(=O)c2ccc(O)c(CC=C(C)C)c2O)ccc1O` [CROTAORIXIN], in test [5], the Activity is reported as 100%.
In the case of `CC(C)=CCc1cc(/C=C/C(=O)c2ccc(O)cc2O)ccc1O` [LICOAGROCHALCONE A], in test [6], the IC50 (in general, the concentration that inhibits the measured activity by half) was 10.3 µM.
As for `COc1ccc(/C=C/C(=O)c2ccc(Nc3c4ccccc4nc4ccccc34)cc2)cc1`, the Activity is reported as 100% in test [1]; 100% in test [2]; 100% in test [3]; 85.7% in test [4]; 71.4% in [7]; 14.3% in test [8]. For the same compound, the result in test [9] and in [10] was inactive. In addition, the Survival in test [11] amounted to 10.67 days.
Take `CCN(CC)CCCC(C)Nc1ccnc2cc(Cl)ccc12` (stereo not given) [CHLOROQUINE]: the Activity amounted to 100% in test [12], 100% in test [13], 97.1% in test [14] and 74.3% in [15].
On to `Cc1ccc(/C=C/C(=O)c2ccc(Nc3c4ccccc4nc4ccccc34)cc2)cc1`, for which the Activity came out at 100% in test [1], 100% in [2], 100% in [3] and 42.8% in test [4].
In the case of `O=C(/C=C/c1ccccc1)c1cccc(Nc2c3ccccc3nc3ccccc23)c1`, the Activity in [1] turned out to be 100%; in test [2] it was 100%; in test [3], 100%; in test [4] it was 97.1%; in [7], 4.3%. Also, the result in [9] and in test [10] was inactive. The Survival in [11] is 15.5 days.
In the case of `Cc1cccc(/C=C/C(=O)c2ccc(Nc3c4ccccc4nc4ccccc34)cc2)c1`, the Activity in test [1] is given as 100%; in test [2], 100%; in [3], 100%; in test [4], 0%.
Turning to `COc1ccc(/C=C/C(=O)c2cccc(Nc3c4ccccc4nc4ccccc34)c2)cc1`, the Activity in test [1] was 100%; in test [2] it was 100%; in test [3], 100%; in [4], 71.4%; in test [7], 7.1%; in test [9], 6.22%. The result in [10] was inactive. Further, the Survival in test [11] amounted to 15.2 days.
Regarding `O=C(/C=C/c1ccc(Cl)cc1)c1ccc(Nc2c3ccccc3nc3ccccc23)cc1`, the Activity in [1] was 100%; in test [2], 100%; in test [3] it was 100%; in [4] it was 0%.
Consider `O=C(/C=C/c1ccc(Cl)cc1)c1cccc(Nc2c3ccccc3nc3ccccc23)c1`, for which the Activity in [1] is 100%; in test [2], 100%; in test [3] it was 100%; in [4], 0%.
Regarding `O=C(/C=C/C=C/c1ccccc1)c1ccc(Nc2c3ccccc3nc3ccccc23)cc1`, the Activity in test [1] worked out at 100%; in test [2] it was 100%; in test [3] it was 100%; in [4], 64.3%; in test [7] it was 0%.
`COc1cc(/C=C/C(=O)c2ccc(Nc3c4ccccc4nc4ccccc34)cc2)cc(OC)c1OC`: the Activity in test [1] was found to be 100%; in test [2], 100%; in test [3], 100%; in test [4] it was 57.1%; in test [7], 5.7%.
